Assay results as given in publication PMC3159713 (Bioorganic & medicinal chemistry letters, 2011).

Assays:
[1] = biological target: Norwalk virus 3C protease (Norovirus, UniProt Q83883); assay: Recombinant NV protease fluorogenic; type: biochemical; conditions: for IC50 column: designated inactive (percent inhibition < 25): incubated with the enzyme for 30 minutes at an [I]/[S] ratio of 25
murine norovirus (MNV) = assay: Murine norovirus replication in RAW267.4 cells; type: cell-based, murine norovirus-1 (MNV-1); conditions: MNV-1 at MOI of 2, TCID50 assay
[2] = system: Norwalk norovirus (NV replicon-harboring HG23 cells); assay: Cell-based NV replicon system; parameters: species or system Norwalk virus; conditions: NV genome levels at 24 hr post-treatment
In short: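 Norwalk virus replicon-harbouring HG23 cells, 1 day old and 80-90% confluent, were treated with the test compound from 0 (mock-DMSO) to 320 μM. NV genome was measured by qRT-PCR. ED50 was determined from NV genome levels at 24 hr post-treatment.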

HG23 cells = assay: Cell cytotoxicity assay kit in HG23 cells; type: cell-based; conditions: 48 hr of treatment

Sequence of Norwalk virus 3C protease (Q83883 1101-1281): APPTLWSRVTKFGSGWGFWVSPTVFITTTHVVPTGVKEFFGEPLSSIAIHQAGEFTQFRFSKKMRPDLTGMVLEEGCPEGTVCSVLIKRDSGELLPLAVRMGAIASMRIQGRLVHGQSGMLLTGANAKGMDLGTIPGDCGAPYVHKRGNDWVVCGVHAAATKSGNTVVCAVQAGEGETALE

Compound | IC50 column: designated inactive (percent inhibition < 25) [1] | ED50, replication of murine norovirus (MNV) (murine norovirus (MNV)) | Inhibition of Norwalk virus 3C protease (in words) [1] | ED50 (effective dose that inhibits 50% of norovirus replication) [2] | TD50 (median toxic dose) (HG23 cells)
O=C[C@H](CC1CCNC1=O)NC(=O)[C@H](Cc1ccccc1)NC(=O)N1CCOCC1 (some centres unmarked) [Compound 2] | Inactive ^a |  |  |  | 
CC(C)C[C@H](NC(=O)OCc1ccccc1)C(=O)N[C@H](CO)CC1CCNC1=O (some centres unmarked) [Compound 3] | Inactive ^a |  |  |  | 
CC(C)C[C@H](NC(=O)OCc1ccccc1)C(=O)N[C@H](C=O)CC1CCNC1=O (some centres unmarked) [Compound 4] |  | 5.5 µM | dose-dependent inhibition | 2.1 µM | > 320 µM
CC(C)C[C@H](NC(=O)CNC(=O)OCc1ccccc1)C(=O)N[C@H](C=O)CC1CCNC1=O (some centres unmarked) [Compound 5] |  | 20.3 µM |  | 7.8 µM | > 320 µM
CC(C)C[C@H](NC(=O)CNC(=O)OCc1ccccc1)C(=O)N[C@H](CO)CC1CCNC1=O (some centres unmarked) [Compound 6] | Inactive ^a |  |  |  | 
CCCC[C@H](NC(=O)CNC(=O)OCc1ccccc1)C(=O)N[C@H](C=O)CC1CCNC1=O (some centres unmarked) [Compound 7] |  |  | sub-micromolar inhibitor |  | 
CCCC[C@H](NC(=O)CNC(=O)OCc1ccccc1)C(=O)N[C@H](CO)CC1CCNC1=O (some centres unmarked) [Compound 8] | Inactive ^a |  |  |  | 
CC(C)C[C@H](NC(=O)OCc1ccccc1)C(=O)N[C@@H](CC1CCNC1=O)C(=O)C(=O)NC(C)C (some centres unmarked) [Compound 10] | Inactive ^a |  | devoid of inhibitory activity |  | 
